Activity calls are given as the source filed them. The rule behind the calls is not given here.
How the values were obtained:
VSMC [1] = experiment: Induction of NO release in human VSMC assessed as intracellular S-nitrosothiol level at 100 uM after 1 hr by fluorimetric method; type: functional
Summary of the method: (§1)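 HVSMC seeded in 6-well plates 48 h before, then incubated 1 h at 37°C with compound (mono-amidoximes and GSNO reference 100 µM, bis-amidoxime 50 µM); controls PBS with 0.1% DMSO. Cells washed and lysed, then RSNO and nitrite quantified immediately by fluorometric 2,3-diaminonaphthalene/N2O3 assay giving naphthotriazole (ex 375, em 415 nm). Mean ± SEM, three independent experiments.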

Liver = experiment: Induction of NO release in rat liver microsomes assessed as nitrite levels after 10 mins in presence of NADPH and dioxygen by Griess assay; type: functional; conditions: microsome
Summary of the method: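 Amidoximes incubated 10 min with rat liver microsomes and NADPH; supernatant nitrite quantified by Griess assay, expressed as nmol NO2-/mg P450. Background from controls lacking microsomes, amidoxime or NADPH, or with parent nitrile, was subtracted. 4-Chlorobenzamidoxime served as reference. Mean ± SEM of three to five independent experiments.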

VSMC [2] = experiment: (§2) Cytotoxicity against human VSMC assessed as cell viability at 100 uM after 24 hrs by MTT assay; type: cell-based; conditions: vsmc, 24 h, 100 µM
Summary of the method: (§3)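 Human vascular smooth muscle cells incubated 24 h with amidoximes over 0.001 to 100 µM; viability measured (method in Supporting Information). Mean ± SEM of three to four tests, two-way ANOVA.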

VSMC [3] = experiment: Induction of NO release in human VSMC assessed as intracellular S-nitrosothiol level at 50 uM after 1 hr by fluorimetric method; type: functional; summary of the method: as §1
[4] = as §2; type: cell-based; conditions: VSMC cells, read-out: Activity; summary of the method: as §3

SMILES | Activity (VSMC [1]) | Activity (Liver) | Activity (VSMC [2]) | Activity (VSMC [3]) | viability at 24 h, 100 µM [4]
N[C@@H](CCC(=O)N[C@@H](CSN=O)C(=O)NCC(=O)O)C(=O)O | Active |  |  |  | 
N/C(=N\O)c1ccc(Cl)cc1 | 0.03 µM | 1.3 nmol/mg |  |  | 
N/C(CCCCOc1ccc(/C(N)=N/O)cc1)=N\O |  | Active | Non-Toxic | 0.17 µM | 
N/C(=N\O)c1ccc(O)cc1 | 0.2 µM | 2.4 nmol/mg |  |  | 74.7%
COc1ccc(C(=N)NO)cc1 | 0.21 µM | 1.5 nmol/mg | Non-Toxic |  | 
N/C(CCCCOc1ccccc1)=N\O |  | Active | Non-Toxic |  | 

Source: ChEMBL document CHEMBL4261598, “Synthesis of novel mono and bis nitric oxide donors with high cytocompatibility and release activity” (Bioorg Med Chem Lett, 2018)
